Assay [1] addresses Mu-type opioid receptor (Cavia porcellus) (UniProt P97266). Briefly: Inhibition of [3H]DAMGO binding to Opioid receptor mu 1 from guinea pig brain membranes. Also on record: concentration or dose not given beside the values. To be noted: concentration not given here. An outline of the steps: (§1)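 Guinea pig brain membranes (0.5 mg protein/sample) were incubated at 25 °C in 50 mM Tris-HCl, pH 7.5, with receptor-specific radioligand and compound at 1 µM. Nonspecific binding was defined with 10 µM naloxone. Values are the mean ± SE of three separate experiments, each run in triplicate.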

Assay [2] addresses T1, Neuronal acetylcholine receptor; alpha3/beta4 (Homo sapiens, UniProt P30926+P32297). The experiment in a line: Rate of inhibition of Ach evoked currents at alpha3-beta4 nicotinic acetylcholine receptor by 20 uM concentration. The format is functional. An outline of the steps:
(§2)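 HEK293 cells transiently co-transfected with nAChR α3 and β4 cDNAs plus EGFP; EGFP-positive cells recorded 12–36 h later by whole-cell voltage clamp at -70 mV. Pipette: CsCl/CsF/HEPES/EGTA, pH 7.2; bath: NaCl/KCl/HEPES/glucose, pH 7.3. Each compound was co-applied at 20 µM (one at 18 µM) with 1 mM ACh. Reported: percent inhibition, rate of inhibition and percent recovery, as mean ± SEM.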

The nature of assay [3]: Relative inhibition index (RI) was determined as the % recovery / (rate of inhibition) and is expressed relative to Compound 3. It is filed as functional. In short, it runs like this:
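Read from the same α3β4 whole-cell ACh (1 mM) co-application recordings. The index is percent recovery divided by rate of inhibition, normalised to the parent reference ligand. Values below 1.0 mean lower Ki; values above 1.0 mean higher Ki.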

Assay [4] concerns the target Kappa-type opioid receptor (Cavia porcellus) (UniProt P41144). The experiment in a line: Inhibition of [3H]U-69593 binding to Opioid receptor kappa 1 from guinea pig brain membranes. Also on record: concentration or dose not given beside the values. To be noted: concentration not given here. An outline of the steps:
as §1

Assay [5] concerns the target T1, Neuronal acetylcholine receptor; alpha3/beta4. The experiment in a line: Recovery from Ach evoked currents at alpha3-beta4 nicotinic acetylcholine receptor at 20 uM concentration. It is filed as functional. In short, it runs like this: as §2
Assay [6] has the same target. Briefly: Inhibition of Ach evoked currents at alpha3-beta4 nicotinic acetylcholine receptor by 20 uM concentration. The format is functional. In short, it runs like this: as §2
Assay [7] has the same target. Briefly: Recovery from Ach evoked currents at alpha3-beta4 nicotinic acetylcholine receptor at 20 uM. The format is functional. In short, it runs like this: as §2
The target is the same in assay [8]. The experiment in a line: Inhibition of Ach evoked currents at Nicotinic acetylcholine receptor alpha3-beta4 by 18 uM concentration. The format is functional. An outline of the steps: as §2
For assay [9] the target is unchanged. Briefly: Recovery from Ach evoked currents at Nicotinic acetylcholine receptor alpha3-beta4 at 18 uM concentration. It is filed as functional. An outline of the steps: as §2
The target is the same in assay [10]. Briefly: Rate of inhibition of Ach evoked currents at Nicotinic acetylcholine receptor alpha3-beta4 by 18 uM concentration. It is filed as functional. In short, it runs like this: as §2
Assay [11] has the same target. Briefly: Rate of inhibition of Ach evoked currents at Nicotinic acetylcholine receptor alpha3-beta4 by 20 uM concentration. The format is functional. An outline of the steps:
as §2

The target is the same in assay [12]. The experiment in a line: Recovery from Ach evoked currents at Nicotinic acetylcholine receptor alpha3-beta4 at 20 uM concentration. The format is functional. An outline of the steps: as §2
The target is the same in assay [13]. The experiment in a line: Inhibition of Ach evoked currents at Nicotinic acetylcholine receptor alpha3-beta4 by 20 uM concentration. It is filed as functional. An outline of the steps:
as §2

In assay [14] the target is Mu-type opioid receptor (Cavia porcellus) (UniProt P97266). Briefly: Inhibitory activity was determined against Opioid receptor mu 1 from guinea pig brain membranes at 1 uM concentration, using 0.25 nM of [3H]DAMGO radioligand. To be noted: Membrane. An outline of the steps: as §1
Assay [15] deals with Kappa-type opioid receptor (Cavia porcellus, UniProt P41144). The experiment in a line: Binding affinity was determined against Opioid receptor kappa 1 from guinea pig brain membranes.
A further assay has as its target Mu-type opioid receptor (Cavia porcellus, UniProt P97266). Briefly: Binding affinity was determined against Opioid receptor mu 1 from guinea pig brain membranes.
Assay [16] deals with T1, Neuronal acetylcholine receptor; alpha3/beta4. Briefly: Binding affinity towards Nicotinic acetylcholine receptor alpha3-beta4 determined from kinetic measures of koff/kon. The format is protein-complex assay. An outline of the steps: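 Ki was estimated as koff/kon from α3β4 whole-cell recordings with drug at 20 µM co-applied with 1 mM ACh. koff was taken from the rate of recovery and kon from the rate of inhibition.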

Sequence of Kappa-type opioid receptor (Cavia porcellus) (P41144 whole entry): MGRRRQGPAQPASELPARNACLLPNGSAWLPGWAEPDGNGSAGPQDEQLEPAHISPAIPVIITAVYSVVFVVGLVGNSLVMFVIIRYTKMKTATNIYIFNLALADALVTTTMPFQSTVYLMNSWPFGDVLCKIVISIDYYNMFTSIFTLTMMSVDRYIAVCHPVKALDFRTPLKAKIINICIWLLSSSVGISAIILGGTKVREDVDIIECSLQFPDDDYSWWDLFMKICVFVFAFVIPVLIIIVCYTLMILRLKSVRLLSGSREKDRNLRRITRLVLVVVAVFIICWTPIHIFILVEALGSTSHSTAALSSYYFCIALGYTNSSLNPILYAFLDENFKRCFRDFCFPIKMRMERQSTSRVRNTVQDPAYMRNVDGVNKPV
Sequence of Mu-type opioid receptor (Cavia porcellus) (P97266 whole entry): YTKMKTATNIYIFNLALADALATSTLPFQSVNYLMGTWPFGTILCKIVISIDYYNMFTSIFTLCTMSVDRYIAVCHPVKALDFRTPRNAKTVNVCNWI
Sequence of Kappa-type opioid receptor (P41144 whole entry): as the sequence (P41144 whole entry) above
T1 sequence (P30926 whole entry): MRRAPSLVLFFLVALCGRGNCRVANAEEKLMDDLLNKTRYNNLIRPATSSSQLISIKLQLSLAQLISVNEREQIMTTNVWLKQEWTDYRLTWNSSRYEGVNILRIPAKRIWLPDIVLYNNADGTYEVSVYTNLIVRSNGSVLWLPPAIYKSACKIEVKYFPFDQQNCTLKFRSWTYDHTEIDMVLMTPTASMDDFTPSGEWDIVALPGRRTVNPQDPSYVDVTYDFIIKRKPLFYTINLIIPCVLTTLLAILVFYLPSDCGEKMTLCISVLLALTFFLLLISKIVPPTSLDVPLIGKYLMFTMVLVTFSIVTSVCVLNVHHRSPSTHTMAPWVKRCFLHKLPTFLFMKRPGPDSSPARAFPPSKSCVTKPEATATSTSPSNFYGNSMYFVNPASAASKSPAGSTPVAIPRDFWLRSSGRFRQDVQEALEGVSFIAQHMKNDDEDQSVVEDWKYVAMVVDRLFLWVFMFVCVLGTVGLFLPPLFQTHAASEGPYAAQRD
T1 sequence (P32297 whole entry): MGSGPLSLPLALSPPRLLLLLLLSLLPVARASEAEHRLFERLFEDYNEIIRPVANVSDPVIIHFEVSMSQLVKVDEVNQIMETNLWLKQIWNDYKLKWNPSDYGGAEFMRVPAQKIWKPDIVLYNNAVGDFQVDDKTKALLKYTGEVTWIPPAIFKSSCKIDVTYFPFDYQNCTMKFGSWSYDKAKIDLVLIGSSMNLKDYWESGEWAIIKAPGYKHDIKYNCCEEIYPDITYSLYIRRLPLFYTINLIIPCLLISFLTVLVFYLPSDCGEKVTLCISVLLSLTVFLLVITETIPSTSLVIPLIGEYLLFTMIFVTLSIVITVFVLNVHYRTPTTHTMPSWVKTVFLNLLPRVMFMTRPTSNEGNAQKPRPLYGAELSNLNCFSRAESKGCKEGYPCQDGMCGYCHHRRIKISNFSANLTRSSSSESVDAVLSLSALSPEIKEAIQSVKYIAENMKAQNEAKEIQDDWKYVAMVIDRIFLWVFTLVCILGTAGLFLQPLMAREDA
Sequence of Mu-type opioid receptor (P97266 whole entry): as the sequence (P97266 whole entry) above

On to `COCC[C@H]1CC2CN3CCc4c([nH]c5ccccc45)[C@](C(=O)NCCN(C)C)(C2)[C@H]13`, for which the inhibition stood at 4% in [1], 11% in assay [4] and 93% in [6]. For the same compound, the Rate of inhibition in [2] was determined as 9.5 s⁻¹. The RI in [3] worked out at 3.9. The compound also displayed a Recovery in assay [5] of 81%.

In the case of `COCCOC(=O)[C@@]12CC3C[C@H](CCOC)[C@@H]1N(CCc1c2[nH]c2ccccc12)C3`, the inhibition was 5% in assay [1], 24% in assay [4] and 99% in [6]. Also, in assay [7], the Recovery was determined as 8%. The compound further gave a Rate of inhibition in [2] of 6 s⁻¹. The RI in assay [3] turned out to be 0.6.

For the compound `COC(=O)[C@@]12CC3C[C@H](CCO)[C@@H]1N(CCc1c2[nH]c2ccccc12)C3`, the inhibition in [1] was found to be 15%; in assay [8], 98%; in assay [4], 4%. Also, the Recovery in assay [9] was 73%. This compound came in with an RI in assay [3] of 5.4. Also, the Rate of inhibition in assay [10] came out at 6.5 s⁻¹.

On to `COC(=O)[C@@]12CC3C[C@H](CCN(C)C)[C@@H]1N(CCc1c2[nH]c2ccccc12)C3`, for which the figures for the inhibition in [1], in assay [4] and in assay [6] were 15%, 11% and 99%, respectively. Also, the Recovery in assay [7] turned out to be 16%. The compound also showed a Rate of inhibition in assay [2] of 8 s⁻¹. The compound further came in with an RI in [3] of 0.9.

In the case of `COCC[C@H]1CC2CN3CCc4c([nH]c5ccccc45)[C@](C(=O)NCCO)(C2)[C@H]13`, the inhibition in assay [1] came to 7%; in [4], 9%; in assay [6], 85%. For the same compound, in assay [7], the Recovery stood at 80%. In assay [2], this compound gave a Rate of inhibition of 7.9 s⁻¹. This compound returned an RI in assay [3] of 4.7.

As to `COC(=O)[C@@]12CC3C[C@H](CCOCc4ccccc4)[C@@H]1N(CCc1c2[nH]c2ccccc12)C3`, in [11], the Rate of inhibition was 2.2 s⁻¹. In addition, the Recovery in assay [12] was 0%. Further, the results for the inhibition in assay [13], in assay [4] and in assay [14] were 64%, 6% and 12%, respectively.

In assay [7], `COCC[C@H]1CC2CN3CCc4c([nH]c5ccccc45)[C@](C(=O)O)(C2)[C@H]13` yielded a Recovery of 27%. The Rate of inhibition in assay [2] amounted to 5.1 s⁻¹. In assay [3], the RI worked out at 2.4. Besides, the inhibition in [4] turned out to be 7%; in [14] it was 11%; in assay [6], 59%.

Consider `COCC[C@H]1CC2CN3CCc4c([nH]c5ccccc45)[C@](C(=O)OCCO)(C2)[C@H]13`, for which the inhibition turned out to be 8% in [1], 8% in [4] and 97% in assay [6]. This compound also yielded a Recovery in [7] of 20%. Further, the Rate of inhibition in assay [2] came to 7.6 s⁻¹. This compound also yielded an RI in assay [3] of 1.2.

As to `CNCC[C@H]1CC2CN3CCc4c([nH]c5ccccc45)[C@](C(=O)OC)(C2)[C@H]13`, the inhibition in assay [1] was determined as 24%; in assay [4], 7%; in assay [6] it was 98%. Also, the Recovery in assay [7] turned out to be 21%. Besides, the Rate of inhibition in assay [2] is 8.5 s⁻¹. For the same compound, the RI in [3] was 1.1.

As to `COCCC1C2CN3CCc4c([nH]c5ccccc45)[C@](C(=O)OC)(C2)[C@H]13` (some centres undefined), the figures for the inhibition in assay [1], in assay [4] and in assay [6] were 18%, 10% and 94%, respectively. This compound also registered a Recovery in assay [7] of 14%. Besides, the Rate of inhibition in [2] is 4.1 s⁻¹. Besides, the RI in assay [3] stood at 1.6.

As to `COCC[C@H]1CC2CN3CCc4c([nH]c5ccccc45)[C@](C(=O)NCCCCCCNC(=O)CCCC[C@@H]4SCC5NC(=O)NC54)(C2)C13` (some centres undefined), the inhibition in assay [1] turned out to be 19%; in assay [4], 9%.

Take `COCC[C@H]1CC2CN3CCc4c([nH]c5ccccc45)[C@](C(=O)OCCNC(C)=O)(C2)[C@H]13`: the inhibition in assay [1] was 0%; in assay [4] it was 3%; in [6], 95%. The same compound came in with a Recovery in assay [7] of 45%. The compound further yielded a Rate of inhibition in assay [2] of 6.7 s⁻¹. The compound also yielded an RI in [3] of 3.1.

Turning to `COCC[C@H]1CC2CN3CCc4c([nH]c5ccccc45)[C@](C(=O)OCCN(C)C)(C2)[C@H]13`, the inhibition in assay [1] worked out at 16%; in assay [4], 78%; in assay [6], 98%. Moreover, in assay [7], the Recovery worked out at 16%. In assay [2], this compound returned a Rate of inhibition of 10.3 s⁻¹. Besides, the RI in [3] is 0.7. The same compound gave a Ki in assay [15] of 188 nM.

On to `COCC[C@H]1CC2CN3CCc4c([nH]c5ccccc45)[C@](C(=O)OC)(C2)[C@H]13` [18-METHOXYCORONARIDINE], for which the inhibition in assay [1] came to 50%; in [13] it was 98%; in [4] it was 20%. The same compound had a Rate of inhibition in assay [11] of 5.5 s⁻¹. Also, the Recovery in [12] was determined as 12%. The Ki at Mu-type opioid receptor was determined as 1100 nM; in [16] it was 700 nM; in [15], 5100 nM. This compound had an RI in assay [3] of 1.

`COCCNC(=O)[C@@]12CC3C[C@H](CCOC)[C@@H]1N(CCc1c2[nH]c2ccccc12)C3`: the inhibition in [1] worked out at 10%; in assay [4], 6%; in [6], 96%. For the same compound, the Rate of inhibition in [2] is 9.2 s⁻¹. Also, the RI in assay [3] worked out at 2.3. Also, in [5], the Recovery turned out to be 46%.

These data come from ChEMBL document CHEMBL1145812, “Synthesis and biological evaluation of 18-methoxycoronaridine congeners. Potential antiaddiction agents” (J Med Chem, 2003).
